According to ChEMBL document CHEMBL1152621, “Synthesis and discovery of pyrazole-5-carbohydrazide N-glycosides as inducer of autophagy in A549 lung cancer cells” (Bioorg Med Chem, 2009):
Each block holds one compound with its values, some of them ahead of it. Activity calls are given as the source filed them. No cut-off for these calls is given here.

Assays:
A549 [1] = assay: Induction of necrosis in human A549 cells at 40 uM after 48 hrs assessed as increase in LDH release; assay type: cell-based; details: a549, 48 h
In short: (§1)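 A549 treated 48 h at 20 or 40 µM, 0.1% DMSO control; culture medium collected and LDH release measured with a commercial lactate dehydrogenase kit; mean ± SE, n = 3.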

A549 [2] = assay: Induction of necrosis in human A549 cells at 20 uM after 48 hrs assessed as increase in LDH release; assay type: cell-based; details: a549, 48 h; in short: as §1
A549 [3] = assay: Induction of autophagy in human A549 cells assessed as increase in LC3-II protein level at 20 uM after 24 hrs by Western blot; assay type: functional, cell-based
In short: (§2)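 A549 treated 24 or 48 h at 20 or 40 µM. Lysis in 0.5% SDS/Tris pH 7.5 buffer with protease inhibitors; Bradford protein; 15% SDS-PAGE, PVDF, milk block; anti-LC3b, anti-p62, anti-β-actin overnight 4 °C, HRP secondaries, chemiluminescence on X-ray film. Levels normalized to β-actin, expressed as percent of control.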

A549 [4] = assay: Growth inhibition of human A549 cells after 48 hrs by sulforhodamine B assay; assay type: functional, cell-based; details: A549, 48 h
In short: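 A549 (RPMI 1640, 10% bovine calf serum, seeded 6250/cm2) exposed 24 h after seeding to compound at 10, 20 or 40 µM, 0.1% DMSO control, for 24 or 48 h. TCA fixation 1 h at 4 °C, 0.4% SRB in 1% acetic acid, dye dissolved in 10 mM Tris base pH 10.5, OD 510 nm; mean ± SE, n = 3.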

A549 [5] = assay: Effect on cell morphology in human A549 cells assessed as induction of vacuolization at 20 uM after 24 hrs by phase contrast microscopy; assay type: functional, cell-based
In short: (§3)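 A549 in RPMI 1640 with 10% bovine calf serum, 80 U/ml gentamicin, 37 °C, 5% CO2; seeded at 6250/cm2. Treated with compound or left untreated for 24 or 48 h. Morphology (vacuoles, cell number) photographed at 400× under inverted phase contrast microscope.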

A549 [6] = assay: Induction of autophagy in human A549 cells assessed as decrease in p62 protein level at 20 uM after 24 hrs by Western blot; assay type: functional, cell-based; in short: as §2
A549 [7] = assay: Induction of autophagy in human A549 cells assessed as decrease in p62 protein level at 20 uM after 48 hrs by Western blot; assay type: functional, cell-based; in short: as §2
A549 [8] = assay: Effect on cell morphology in human A549 cells assessed as decrease in cell number at 20 uM after 24 hrs by phase contrast microscopy; assay type: functional, cell-based; in short: as §3
A549 [9] = assay: Effect on cell morphology in human A549 cells assessed as decrease in cell number at 20 uM after 48 hrs by phase contrast microscopy; assay type: functional, cell-based; in short: as §3
A549 [10] = assay: Induction of autophagy in human A549 cells assessed as increase in LC3-II protein level at 20 uM after 48 hrs by Western blot; assay type: functional, cell-based; in short: as §2
A549 [11] = assay: Effect on cell morphology in human A549 cells assessed as induction of vacuolization at 40 uM after 48 hrs by phase contrast microscopy; assay type: functional, cell-based; in short: as §3
A549 [12] = assay: Induction of autophagy in human A549 cells assessed as increase in LC3-II protein level at 40 uM after 24 hrs by Western blot; assay type: functional, cell-based; in short: as §2
A549 [13] = assay: Induction of autophagy in human A549 cells assessed as increase in LC3-II protein level at 40 uM after 48 hrs by Western blot; assay type: functional, cell-based; in short: as §2
A549 [14] = assay: Effect on cell morphology in human A549 cells assessed as decrease in cell number at 40 uM after 48 hrs by phase contrast microscopy; assay type: functional, cell-based; in short: as §3
A549 [15] = assay: Effect on cell morphology in human A549 cells assessed as decrease in cell number at 40 uM after 24 hrs by phase contrast microscopy; assay type: functional, cell-based; in short: as §3
A549 [16] = assay: Induction of autophagy in human A549 cells assessed as decrease in p62 protein level at 40 uM after 24 hrs by Western blot; assay type: functional, cell-based; in short: as §2
A549 [17] = assay: Effect on cell morphology in human A549 cells assessed as induction of vacuolization at 40 uM after 24 hrs by phase contrast microscopy; assay type: functional, cell-based; in short: as §3
A549 [18] = assay: Induction of autophagy in human A549 cells assessed as decrease in p62 protein level at 40 uM after 48 hrs by Western blot; assay type: functional, cell-based; in short: as §2

IC50 (A549 [4]): 13.9 µM
Structure (SMILES): CC(C)(C)c1ccc(Cn2nc(-c3ccc(Cl)cc3)cc2C(=O)NN[C@@H]2OC[C@@H](O)[C@H](O)[C@H]2O)cc1
Activity (A549 [1]): Toxic | Activity (A549 [2]): Non-toxic | Activity (A549 [3]): inactive | Activity (A549 [5]): Active | Activity (A549 [6]): Active | Activity (A549 [7]): Active | Activity (A549 [8]): Active | Activity (A549 [9]): Active | Activity (A549 [10]): Active

IC50 (A549 [4]): 24.9 µM
Structure (SMILES): COc1ccc(-c2cc(C(=O)NN[C@@H]3OC[C@@H](O)[C@H](O)[C@H]3O)n(Cc3ccc(C(C)(C)C)cc3)n2)cc1
Activity (A549 [1]): Non-toxic | Activity (A549 [11]): Active

IC50 (A549 [4]): 38.9 µM
Structure (SMILES): COc1ccc(-c2cc(C(=O)NN[C@@H]3O[C@H](CO)[C@@H](O)[C@H](O)[C@H]3O)n(Cc3ccc(C(C)(C)C)cc3)n2)cc1
Activity (A549 [1]): Non-toxic | Activity (A549 [11]): Active

IC50 (A549 [4]): 21.6 µM
Structure (SMILES): CC(C)(C)c1ccc(Cn2nc(-c3ccccc3)cc2C(=O)NN[C@@H]2O[C@H](CO)[C@@H](O)[C@H](O)[C@H]2O)cc1
Activity (A549 [1]): Non-toxic | Activity (A549 [12]): inactive | Activity (A549 [13]): Active | Activity (A549 [14]): Active | Activity (A549 [15]): Active | Activity (A549 [16]): Active | Activity (A549 [17]): Active | Activity (A549 [18]): Active

IC50 (A549 [4]): 15.2 µM
Structure (SMILES): CC(C)(C)c1ccc(Cn2nc(-c3ccccc3)cc2C(=O)NN[C@@H]2OC[C@@H](O)[C@H](O)[C@H]2O)cc1
Activity (A549 [1]): Non-toxic | Activity (A549 [12]): inactive | Activity (A549 [13]): Active | Activity (A549 [14]): Active | Activity (A549 [15]): Active | Activity (A549 [16]): Active | Activity (A549 [17]): Active | Activity (A549 [18]): Active

IC50 (A549 [4]): 31.8 µM
Structure (SMILES): O=C(NN[C@@H]1O[C@H](CO)[C@@H](O)[C@H](O)[C@H]1O)c1cc(-c2ccc(Cl)cc2)nn1Cc1ccccc1
Activity (A549 [1]): Non-toxic

IC50 (A549 [4]): 35 µM
Structure (SMILES): O=C(NN[C@@H]1O[C@H](CO)[C@@H](O)[C@H](O)[C@H]1O)c1cc(-c2ccc(Cl)cc2)nn1Cc1ccc(Cl)nc1
Activity (A549 [1]): Non-toxic | Activity (A549 [11]): Active

IC50 (A549 [4]): 26.6 µM
Structure (SMILES): CC(C)(C)c1ccc(Cn2nc(-c3ccc(Cl)cc3)cc2C(=O)NN[C@@H]2O[C@H](CO)[C@@H](O)[C@H](O)[C@H]2O)cc1
Activity (A549 [1]): Non-toxic | Activity (A549 [12]): inactive | Activity (A549 [13]): Active | Activity (A549 [14]): Active | Activity (A549 [15]): Active | Activity (A549 [16]): Active | Activity (A549 [17]): Active | Activity (A549 [18]): Active
